Screening data (PubChem)
Lmaj promast: reduces viability of Leishmania major promastigotes; resazurin fluorescence viability; inhibition, % at 10 µM; 200,000 tested, 9% active; AID 1063; in the data active means inhibition above about 50%;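 further: promastigotes grown with compound for 44 hours at 28 °C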
UPR XBP1 act: adaptive UPR (XBP1) activation | CHO-XBP1 luciferase reporter, IRE1-XBP1 UPR activation, luminescence; percent of tunicamycin response, DMSO as zero | activation, % at 20 µM | 330,000 tested, 0.33% active;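 active means versus positive control, 20 µM dose yields 30% or more activation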
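Material: CHO-XBP1 cells stably carrying IRE1-XBP1-driven luciferase reporter / Amount: 1000 cells per well / Compound: 20 µM, 1% DMSO / Times: 6 h treatment, 37 °C / Detection: luciferase luminescence / Measure: % activation of reporter signal versus tunicamycin and DMSO controls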
Dynein cargo inh: blocks dynein driven cargo transport along microtubules | 3617.4 mouse cells, GR-EGFP nuclear translocation imaging; test concentration mostly 20 µM; stimulated with dexamethasone, 1 µM; active compounds read low | z-score, hits read low | 220,000 tested, 0.47% active | AID 1381;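 active means plate z-score of nuclear minus cytoplasmic receptor signal below a set negative limit, without overly bright fluorescence or cell loss, cut at about -3.5 in these data, passing the limit was not always enough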;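 further: z-score of nuclear minus cytoplasmic ring GR-EGFP intensity difference per well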
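Buffer or medium: tet-free, stripped-serum medium; Also added: dexamethasone, 1.0 µM final; Technique: high-content fluorescence imaging after fixation; Times: 48 h induction, 1 h compound, 30 min dex at 37 °C; Read-out: per-cell GR-EGFP intensity, nucleus versus surrounding cytoplasmic ring, well-averaged.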
CHOP UPR activ: apoptotic UPR (CHOP) activation; CHO-CHOP luciferase reporter, luminescence; percent of tunicamycin response over DMSO baseline; activation, % at 10 µM; 330,000 tested, 0.34% active; AID 449763;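 active means at 10 µM dose, activation of 40% or more, normalized to positive control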
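assay system = CHO CHOP reporter cells | amount = 500 CHO-CHOP cells per well | buffer or medium = F12 with 10% FBS | incubation = 16-18 h cell attachment, then 6 h compound exposure, 37 °C | detection = luminescence read with Steady-Glo | read-out = percent activation relative to tunicamycin control | controls = tunicamycin high control, DMSO low control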
T cruzi repl: blocks replication of Trypanosoma cruzi | T. cruzi beta-gal in NIH3T3, luminescence, 90 h | 300,000 tested, 1.4% active | AID 1885 | inhibition, % (test concentration not listed);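 active means mean inhibition across valid replicates above about 55%, limit read from the data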;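 further: signal also drops with host cell toxicity which is not excluded here; higher percent means less beta-gal luminescence so fewer parasites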
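Read-out: Parasite load inhibition, % | Test system: Mouse NIH/3T3 fibroblasts infected with β-gal-expressing T. cruzi Tulahuen C4 | Amount: 5,000 cells/well | Medium: DMEM, 2% fetal bovine serum | Signal: GalScreen β-gal luminescence, detergent lysis, 60 min | Timing: 3 h attach, ≥90 h co-culture | Also added: Tulahuen C4 trypomastigotes, 5000/well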
CHOP inhibitor: inhibitors of CHOP induction in ER stress response | CHO-K1 CHOP-promoter luciferase, tunicamycin-induced, 15-18 h | inhibition, % at 10 µM | 220,000 tested, 3.8% active;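 active means compounds that reduced the stress-induced luciferase reporter signal by more than about 70% of percent inhibition, limit read from the data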
CHOP confirm: confirmation of CHOP induction inhibitors. CHO-CHOP promoter luciferase reporter, tunicamycin-induced, luminescence. inhibition, % at 10 µM. shares compounds with CHOP inhibitor. 2,100 tested, 45% active;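 active means mean of three repeat readings of reporter signal inhibition above a set limit, cut at about 70% in these data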
A number is an active result; i = inactive; nt = not tested or not shown. Only a selection was taken, and hits are over-represented in it overall.

SMILES	Lmaj promast	UPR XBP1 act	Dynein cargo inh	CHOP UPR activ	T cruzi repl	CHOP inhibitor	CHOP confirm
COc1ccccc1NC(=O)CSc1nncs1	nt	i	nt	i	nt	nt	nt
O=C(Nc1ccc(Br)cc1)c1cccc(N2C(=O)C3CCCCC3C2=O)c1 (stereo unspecified)	nt	i	nt	i	i	nt	nt
Cc1ccc(SCCN2CCN(C)CCC2=O)cc1	nt	i	i	i	i	i	nt
COc1ccc(-n2cccc2/C=C2\C(=N)N3N=C(c4ccco4)SC3=NC2=O)cc1	i	i	i	i	i	102	i
CCCC1(CCC)NC(=O)N(CC(=O)N2CCc3ccccc32)C1=O	nt	i	nt	i	nt	nt	nt
Cc1[nH]c2ccccc2c1/C=N/NC(=O)C1CC1(c1ccccc1)c1ccccc1 (stereo unspecified)	99	i	i	i	i	106	101
COc1ccc2ncc(S(=O)(=O)c3ccccc3)c(N3CCC4(CC3)OCCO4)c2c1	i	i	i	i	i	i	nt
CCCC(C(=O)Nc1cccc(S(=O)(=O)N2CCCC2)c1)c1ccccc1 (stereo unspecified)	nt	i	nt	i	i	nt	nt
COc1cccc(C(=O)N[C@@H](C)C(=O)N2CCC3(CC2)NCCc2[nH]cnc23)c1	nt	i	nt	i	i	nt	nt
CC(C)CN(C(=O)COC(=O)CNC(=O)c1ccccc1)c1c(N)n(Cc2ccccc2)c(=O)[nH]c1=O	nt	i	nt	i	i	nt	nt
Cc1cc(N2CC(C)OC(C)C2)n2cc(-c3ccccc3)nc2n1 (stereo unspecified)	i	i	i	i	i	i	nt
CS(=O)(=O)c1ncc(Cl)c(C(=O)Nc2ccc(N3CCOCC3)cc2)n1	i	i	i	i	i	nt	117
Oc1ccc(N=Nc2cccc(C(F)(F)F)c2)cc1C=Nc1ccc(N2CCOCC2)cc1	91	i	i	i	i	104	73
CC(C)c1ccc(CC(C)C2C3=C(CCCC3=O)OC3=C2C(=O)CCC3)cc1 (stereo unspecified)	i	i	i	i	i	104	i
COc1ccc2c(c1)c(C(=O)N/N=C/c1ccc(O)c(O)c1)c(C)n2C	i	i	i	i	i	i	nt
Nc1c2nc(-c3ccccc3)[nH]c(=O)c2nc(=O)n1-c1ccccc1	nt	i	i	i	i	103	i
Cc1ccc(NC(=O)CSCC(=O)Nc2cc(Cl)ccc2N2CCOCC2)cc1	nt	i	nt	i	i	nt	nt
CCCc1cc(=O)oc2cc(OCC(=O)NCc3ccccn3)ccc12	nt	i	nt	i	i	nt	nt
OCCN(Cc1ccccc1)C(=S)Nc1ccc(F)cc1	i	i	i	i	i	i	nt
CC(C)c1nnc(NC(=O)c2c(O)c3cccc4c3n(c2=O)CCC4)s1	72	i	i	i	i	104	109
Cc1cc(/C=c2/sc3nc4ccccc4n3c2=O)c(C)n1-c1ccccn1	i	i	i	i	i	106.6	118.5
Cc1cccc(NC(=O)CNC(=O)Cc2ccc(S(=O)(=O)N3CCOCC3)s2)c1C	nt	i	nt	i	nt	nt	nt
Cc1c(Br)c([N+](=O)[O-])nn1CC(=O)Nc1ccc(C(C)C)cc1	i	i	i	i	i	96	i
CC(C)Cn1c(=O)c2ccccc2c2ccccc2c1=O	i	i	i	i	i	103	i
CCCCNC(=S)N(Cc1c(C)noc1C)c1ccccc1	i	i	i	i	i	i	nt
SMILES	Lmaj promast	UPR XBP1 act	Dynein cargo inh	CHOP UPR activ	T cruzi repl	CHOP inhibitor	CHOP confirm
Oc1ccc(-c2nnc(SCC3CCCCC3)o2)cc1	i	i	i	i	i	107	i
Cc1ccc(Cn2c(=O)c3c(nc4n3CCCN4Cc3ccccc3)n(C)c2=O)cc1	i	i	i	i	i	105	i
O=C(OCn1cncn1)c1ccc(Cl)cc1Cl	i	i	i	i	i	i	nt
COc1ccc(-n2c(N)c(C(=O)NCc3ccco3)c3nc4ccccc4nc32)cc1OC	i	i	i	i	i	104	i
Oc1ccccc1-c1cc(-c2ccccc2Cl)[nH]n1	i	i	i	i	i	99	i
O=S(=O)(N/N=C\c1ccc2c(c1)OCO2)c1ccc(F)cc1	nt	i	nt	i	i	nt	nt
COC(=O)CNC(=O)c1cc(-c2ccncc2)nc2c(C)c(Cl)ccc12	i	i	i	i	i	i	nt
CCCCN1C(=O)C2(NNc3ccccc3O2)c2ccccc21 (stereo unspecified)	96.3	i	i	i	i	102.8	i
O=C(NCc1ccccn1)c1cc(Cl)ccc1OCc1ccccc1	nt	i	nt	i	i	nt	nt
Cc1ccccc1NC(=O)/C=C/c1ccc([N+](=O)[O-])s1	82	nt	i	nt	i	102	79
CCc1noc(C)c1C(=O)N1CCC(CCC(=O)Nc2cccc(C)c2)CC1	nt	i	nt	i	i	nt	nt
Cc1ccc(NC(=O)C2=C(C(=O)O)CCCC2)cc1Br	nt	i	nt	i	i	nt	nt
C=CCNC(=O)C1CC(=O)N(c2ccc(OCC(=O)Nc3ccc(Cl)cc3)cc2)C1 (stereo unspecified)	nt	i	nt	i	i	nt	nt
CCCCC(=O)OCc1c(-c2ccccc2)ncc2ccccc12	nt	i	nt	i	nt	nt	nt
O=C1c2ccccc2C(=O)N1OS(=O)(=O)c1ccccc1	i	nt	i	nt	i	108	i
Cc1ccc(NN2C(=O)C=C(c3ccc(Cl)cc3)C2=O)cc1	i	i	i	i	i	108	140
CCOc1ccc(N2CC(C(=O)Nc3cc(OCC)c(N4CCOCC4)cc3OCC)CC2=O)cc1 (stereo unspecified)	nt	i	nt	i	nt	nt	nt
CCOC(=O)c1c(C)nc(C)c2c(=O)oc3ccccc3c12	i	i	i	i	i	i	nt
CCOC(=O)c1cnc2cc3c(cn2c1=O)CCCC3	i	i	i	i	i	i	nt
COc1ccc(CC(=O)NNC2=Nc3cccc4cccc2c34)cc1	nt	i	i	i	i	100	i
CC(=O)OCC1O[C@@H](O[C@@H]2C[C@H]3C(C)(C)[C@H](OC(C)=O)CC[C@]3(C)[C@H]3CC[C@]45C[C@]4(CC[C@H]5[C@@H](C)C[C@@H](O)[C@H](O)C(C)(C)O)[C@@]32C)[C@H](O)[C@@H](O)[C@@H]1O (stereo partly specified)	i	i	i	i	i	106	120
CCOC(=O)C1CCCCN1Cc1ccc(F)c(Br)c1 (stereo unspecified)	i	i	i	i	i	106	i
